# Experimental data taken from PMC8113834 (Computational and Structural Biotechnology Journal, 2021).
# Square brackets hold non-standard residues; d marks the D form. Peptide text beside a SMILES is read from it. pY = N[C@@H](Cc1ccc(OP(=O)(O)O)cc1)C(=O)O
# Key:
# [1] = molecular target: T1, SHP2 C-SH2 (SHP2 106–220) (Homo sapiens, UniProt Q06124); experiment: Isothermal titration calorimetry, peptide titrated onto C-SH2; format: binding
# T1 sequence (Q06124 106-220): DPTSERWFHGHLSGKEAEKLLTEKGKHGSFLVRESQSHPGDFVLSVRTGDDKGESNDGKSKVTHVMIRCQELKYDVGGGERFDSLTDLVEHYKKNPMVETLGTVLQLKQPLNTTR
# SHP2 N-SH2 = molecular target: T2, SHP2 N-SH2 (Homo sapiens, UniProt Q06124); experiment: NMR 1H,15N-HSQC titration of N-SH2; format: binding; details: 1H,15N-HSQC with increasing peptide; protein 200 μM, 298 K
# T2 sequence (Q06124 1-105): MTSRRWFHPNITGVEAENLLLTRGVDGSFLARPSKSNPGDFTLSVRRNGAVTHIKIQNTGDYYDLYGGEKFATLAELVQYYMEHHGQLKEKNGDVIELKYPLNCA
# SHP2 C-SH2 = experiment: NMR 1H,15N-HSQC titration of C-SH2; format: binding, Human; details: 1H,15N-HSQC with increasing peptide; protein 200 μM, 298 K
# Outline: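 Uniformly 15N-labelled SHP2 C-SH2 is expressed in Tuner (DE3) E. coli in minimal medium with 15NH4Cl. Protein at 200 µM is titrated with increasing stoichiometric ratios of N-acetylated, C-amidated phosphopeptide. CSPs combine 1H and 0.15-weighted 15N shift differences.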
Molecule,Kd [1] [µM],binding to N-SH2 by NMR spectra (SHP2 N-SH2),binding to C-SH2 by NMR spectra (SHP2 C-SH2)
CC[C@H](C)[C@H](NC(=O)[C@H](CC(N)=O)NC(=O)[C@@H](NC(=O)[C@H](Cc1ccc(OP(=O)(O)O)cc1)NC(=O)[C@H](CCC(=O)O)NC(=O)[C@H](Cc1c[nH]cn1)NC(=O)CNC(=O)[C@H](CCCCN)NC(=O)[C@H](CCCNC(=N)N)NC(=O)[C@H](CCCCN)NC(C)=O)[C@@H](C)O)C(=O)N[C@@H](CCCCN)C(=O)N[C@@H](Cc1ccc(O)cc1)C(=O)N[C@@H](CO)C(N)=O [SHP2-pY542] (Ac-KRKGHE[pY]TNIKYS-NH2),28,neither SHP2-pY542 nor SHP2-pY580 bind significantly,
EDSARVpYENVGLE [SHP2-pY580],,neither SHP2-pY542 nor SHP2-pY580 bind significantly,no binding
